B1: Osa-1-4 twister ribozyme (parent)
chain: CCGCCUAACACUGCCAAUGCCGGUCCCAAGCCCGGAUAAAAGUGGAGGGGGCGG

Variants of: B1
Assay: self-cleavage, relative activity (ratio to wild type); higher = more cleavage; co-transcriptional
Method in brief: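 A DNA template encoding a 54-nucleotide twister ribozyme from Oryza sativa was made so that each of the 48 positions downstream of the cleavage site carried 97 % wild-type base and 1 % of each other base. Transcription in vitro ran for 2 h at 37 °C, during which the ribozyme could cleave itself. Reverse transcription used a template-switching oligonucleotide, and the products were PCR-amplified and deep-sequenced. Each read was scored as cleaved or uncleaved by whether upstream sequence was present, and relative activity is the fraction cleaved normalised to wild type.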

Variant	self-cleavage
G22U G47C	0.05
G22U G47U	0.07
G22U U24A	0.13
G22U U24C	0.06
G22U U24G	0.07
C25G C26A	0.01
C25G C26U	0.07
C25G C26G	0.12
G23C G34C	0.04
G23C G34U	0.04
G23C G34A	0.06
G23U G53A	0.06
G23U G53C	0.03
G23U G53U	0.06
G23U U43G	0.07
G23U U43A	0.04
G23U U43C	0.04
G22U G45C	0.04
G22U G45A	0.11
G22U G45U	0.06
G23C U43A	0.05
G23C U43G	0.06
G23C U43C	0.05
G23U U24G	0.02

Variant	self-cleavage
G23U U24C	0.03
G23U U24A	0.04
G23A G35A	0.14
G23A G35C	0.08
G23A G35U	0.13
C25A G23U	0.03
C25A G23A	0.06
C25A G23C	0.02
G22U G51C	0.08
G22U G51A	0.1
G22U G51U	0.38
G22U G50A	0.91
G22U G50U	0.75
G22U G50C	0.3
C25A G53A	0.09
C25A G53U	0.05
C25A G53C	0.03
C25A C33U	0.07
C25A C33G	0.02
C25A C33A	0.05
G22U G35C	0.11
G22U G35A	0.36
G22U G35U	0.41
C25A G19U	0.04

Variant	self-cleavage
C25A G19A	0.06
C25A G19C	0.03
C25G C9A	0.02
C25G C9U	0.03
C25G C9G	0.07
U24C	0.53
U24G	0.03
U24A	0.42
G23U G47U	0.04
G23U G47A	0.03
G23U G47C	0.03
G23U G44A	0.04
G23U G44U	0.06
G23U G44C	0.05
C25A U43A	0.06
C25A U43G	0.06
C25A U43C	0.06
G23A U12C	0.08
G23A U12G	0.07
G23A U12A	0.1
G23A G34C	0.07
G23A G34U	0.07
G23A G34A	0.11
G23C G35C	0.06

Variant	self-cleavage
G23C G35A	0.04
G23C G35U	0.04
G23C G47C	0.03
G23C G47U	0.03
G23C G47A	0.03
C25A U12G	0.06
C25A U12C	0.04
C25A U12A	0.06
G23A U24G	0.02
G23A U24C	0.05
G23A U24A	0.09
C25A G34A	0.11
C25A G34C	0.06
C25A G34U	0.11
G23C G45C	0.03
G23C G45U	0.03
G23C G45A	0.04
G23U G50C	0.05
G23U G50U	0.06
G23U G50A	0.05
G23A G50C	0.14
G23A G50A	0.23
G23A G50U	0.3
G23C U12A	0.04

Variant	self-cleavage
G23C U12G	0.04
G23C U12C	0.04
G22U G49U	0.05
G22U G49A	0.07
G22U G49C	0.05
U24G U43G	0.07
U24G U43A	0.03
U24G U43C	0.03
C25A G48A	0.03
C25A G48C	0.03
C25A G48U	0.03
G22U G34A	0.19
G22U G34C	0.4
G22U G34U	0.79
G23U G42U	0.04
G23U G42A	0.05
G23U G42C	0.03
C25A C32A	0.08
C25A C32U	0.04
C25A C32G	0.05
G23C G51U	0.03
G23C G51C	0.03
G23C G51A	0.05
C25A G30C	0.02

Variant	self-cleavage
C25A G30A	0.02
C25A G30U	0.02
G23U G35C	0.05
G23U G35U	0.05
G23U G35A	0.04
G23U G34A	0.04
G23U G34C	0.04
G23U G34U	0.05
G23A G47C	0.06
G23A G47U	0.06
G23A G47A	0.07
C25A C27U	0.03
C25A C27A	0.06
C25A C27G	0.03
C25A C26G	0.05
C25A C26A	0.04
C25A C26U	0.08
G23A G44U	0.18
G23A G44A	0.15
G23A G44C	0.27
C25A G49U	0.82
C25A G49C	0.04
C25A G49A	0.13
G23A G51U	0.08

Variant	self-cleavage
G23A G51C	0.07
G23A G51A	0.09
G23U G51U	0.04
G23U G51C	0.04
G23U G51A	0.05
G23C G48A	0.02
G23C G48U	0.02
G23C G48C	0.02
G22U G54U	0.6
G22U G54C	0.64
G22U G54A	0.58
C25A G45C	0.03
C25A G45U	0.03
C25A G45A	0.03
G22U G42U	0.05
G22U G42A	0.08
G22U G42C	0.07
U24G U37C	0.02
U24G U37A	0.04
U24G U37G	0.04
G23A G30C	0.04
G23A G30U	0.04
G23A G30A	0.04
